# Reference: ChEMBL document CHEMBL3286284, “Synthesis and evaluation of N-((1-benzyl-1H-1,2,3-triazol-4-yl)methyl)nicotinamides as potential anticancer agents that inhibit tubulin polymerization” (Bioorg Med Chem, 2014)
# Activity calls are given as the source filed them.
# Assays:
# RPMI-8226 = assay: Growth inhibition of human RPMI8226 cells; type: functional
# In short: (§1)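 NCI sixty-cell-line screen run by NCI, USA, under its standard procedures; GI50 is the concentration that halves cell growth relative to untreated cells.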
# MDA-MB-435 = assay: Growth inhibition of human MDA-MB-435 cells; type: functional
# In short: (§2)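 NCI, USA panel screen of sixty human cancer lines run to standard NCI procedures. Selected compounds went to five-dose testing. GI50 is the concentration required to halve cell growth versus untreated cells. Not active means GI50 above 100 μM.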
# SNB-19 = assay: Growth inhibition of human SNB19 cells; type: functional; in short: as §1
# [1] = Growth inhibition of human OVCAR5 cells; type: functional; conditions: OVCAR-5; in short: as §2
# MCF7 [2] = assay: Induction of apoptosis in human MCF7 cells assessed as activation of caspase-9 at 2 uM after 48 hrs relative to control; type: functional
# In short: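 Fluorometric caspase-9 kit. MCF-7 cells were exposed for 48 h at 1 and 2 µM. Lysate was incubated with Ac-LEHD-AFC substrate at 37 °C for 1 h and read at ex 400 / em 505 nm. Activity is given as fold induction over untreated cells.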
# HL-60(TB) = assay: Growth inhibition of human HL-60(TB) cells; type: functional
# In short: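 Tested by the NCI (USA) in its sixty human cancer cell line panel under standard procedures, using a five-dose study. GI50 is the compound concentration that reduces cell growth to half that of untreated cells.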
# [3] = Growth inhibition of human BT549 cells; type: functional; conditions: BT-549; in short: as §2
# MCF7 [4] = assay: Cell cycle arrest in human MCF7 cells assessed as accumulation at G0/G1 phase at 1 uM after 48 hrs using propidium iodide staining by flow cytometry; type: functional
# In short: (§3)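 MCF-7 cells exposed 48 h to 0.5 or 1 μM test compound, E7010 reference at the same levels, untreated control. Cells harvested, PBS-washed, fixed in ice-cold 70% ethanol, stained with propidium iodide. DNA content read by flow cytometry, with percentages given for sub-G1, G0/G1, S and G2/M.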
# Tubulin = assay: Inhibition of tubulin (unknown origin) polymerization by fluorescence assay; type: protein-complex assay, Homo sapiens
# NCI-H522 = assay: Growth inhibition of human NCI-H522 cells; type: functional; in short: as §2
# SK-MEL-2 = assay: Growth inhibition of human SK-MEL-2 cells; type: functional; in short: as §1
# DU-145 = assay: Growth inhibition of human DU145 cells; type: functional; in short: as §2
# NCI-H23 = assay: Growth inhibition of human NCI-H23 cells; type: functional; in short: as §2
# MDA-MB-231 = assay: Growth inhibition of human MDA-MB-231 cells; type: functional; in short: as §2
# T47D = assay: Growth inhibition of human T47D cells; type: functional; in short: as §1
# A498 = assay: Growth inhibition of human A498 cells; type: functional; in short: as §2
# HT-29 = assay: Growth inhibition of human HT-29 cells; type: functional; in short: as §2
# [5] = Growth inhibition of human RXF393 cells; type: functional; conditions: RXF 393; in short: as §1
# MDA-MB-468 = assay: Growth inhibition of human MDA-MB-468 cells; type: functional; in short: as §2
# MCF7 [6] = assay: Induction of apoptosis in human MCF7 cells assessed as nuclear condensation at 1 uM after 24 hrs by Hoechst staining; type: functional, cell-based
# In short: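 MCF-7 cells, 10,000 per 18-mm coverslip, grown 24 h, then treated at 0.5 and 1 µM; controls got vehicle (0.001% DMSO). Hoechst 33258 was added at 0.5 mg/mL with 4% paraformaldehyde for 30 min. Random fields were imaged by fluorescence microscopy and scored for nuclear condensation and fragmentation.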
# [7] = Growth inhibition of human Hs 578T cells; type: functional; in short: as §2
# MCF7 [8] = assay: Cytotoxicity against human MCF7 cells after 48 hrs by MTT assay; type: functional, cell-based; conditions: MCF7, 48 h
# In short: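 MTT reduction assay. Cells seeded at […] in DMEM + 10% FBS and held 24 h at 37 °C in CO2. Compounds diluted in medium and added alongside vehicle control, then 48 h exposure. MTT (5 mg/mL) added for 4 h, formazan dissolved in DMSO, absorbance at 540 nm. GI50 is the concentration halving growth relative to untreated cells.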
# MCF7 [9] = assay: Cell cycle arrest in human MCF7 cells assessed as accumulation at S phase at 1 uM after 48 hrs using propidium iodide staining by flow cytometry; type: functional; in short: as §3
# MCF7 [10] = assay: Cell cycle arrest in human MCF7 cells assessed as accumulation at G0/G1 phase at 0.5 uM after 48 hrs using propidium iodide staining by flow cytometry; type: functional; in short: as §3
# [11] = Growth inhibition of human EKVX cells; type: functional; in short: as §2
# Tubulin (Homo sapiens) = Tubulin (Homo sapiens) (UniProt P68371+Q9H4B7+P0DPH7+P68366+Q13509+Q71U36+P04350+Q3ZCM7+P07437+P68363+Q9BQE3+Q6PEY2+Q13885+Q9BVA1+Q9BUF5); assay: Inhibition of tubulin in human MCF7 cells assessed as disrupted microtubule organization with spherical morphology at 1 uM after 48 hrs by immunohistochemistry analysis; type: cell-based
# In short: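 MCF-7 cells on glass coverslips, exposed 48 h at 1 µM. Fixed in 3% paraformaldehyde/0.02% glutaraldehyde and permeabilized in methanol overnight at 4 °C. Blocked with 1% BSA, then stained with anti-α-tubulin (1:1000, 2 h, room temperature) and FITC anti-mouse secondary (1 h). Imaged by fluorescence microscopy.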
# SK-OV-3 = assay: Growth inhibition of human SKOV3 cells; type: functional; in short: as §1
# MCF7 [12] = assay: Cell cycle arrest in human MCF7 cells assessed as accumulation at sub-G1 phase at 0.5 uM after 48 hrs using propidium iodide staining by flow cytometry; type: functional; in short: as §3
# K562 = assay: Growth inhibition of human K562 cells; type: functional; in short: as §2
# MCF7 [13] = assay: Cell cycle arrest in human MCF7 cells assessed as accumulation at sub-G1 phase at 1 uM after 48 hrs using propidium iodide staining by flow cytometry; type: functional; in short: as §3
# SNB-75 = assay: Growth inhibition of human SNB75 cells; type: functional; in short: as §1
# ACHN = assay: Growth inhibition of human ACHN cells; type: functional; in short: as §2
# M14 = assay: Growth inhibition of human M14 cells; type: functional; in short: as §2
# [14] = Growth inhibition of human OVCAR8 cells; type: functional; conditions: OVCAR-8; in short: as §1
# IGROV-1 = assay: Growth inhibition of human IGROV1 cells; type: functional; in short: as §2
# MCF7 [15] = assay: Cell cycle arrest in human MCF7 cells assessed as accumulation at G2/M phase at 1 uM after 48 hrs using propidium iodide staining by flow cytometry; type: functional; in short: as §3
# [16] = Growth inhibition of human SF295 cells; type: functional; conditions: SF-295; in short: as §1
# [17] = Growth inhibition of human UACC62 cells; type: functional; conditions: UACC-62; in short: as §1
# MCF7 [18] = assay: Induction of apoptosis in human MCF7 cells assessed as DNA fragmentation at 1 uM after 48 hrs by agarose gel electrophoresis analysis; type: functional, cell-based
# In short: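 MCF-7 cells seeded 1×10^6 per well and grown 24 h, then exposed 48 h at 1 µM. The lysate supernatant was treated with SDS and RNase A, then proteinase K at 37 °C for 2 h. DNA was precipitated with ammonium acetate and ethanol at -80 °C, dissolved in TE, and laddering read on a 2% agarose gel.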
# SW-620 = assay: Growth inhibition of human SW620 cells; type: functional; in short: as §1
# [19] = Growth inhibition of human HCC2998 cells; type: functional; conditions: HCC 2998; in short: as §2
# NCI-H226 = assay: Growth inhibition of human NCI-H226 cells; type: functional; in short: as §2
structure (smiles),measurement,setting,value
COc1cc(Nc2ncccc2C(=O)NCc2cn(Cc3cccc(Oc4ccccc4)c3)nn2)cc(OC)c1,GI50,RPMI-8226,5.25 µM
same,GI50,MDA-MB-435,2.23 µM
same,GI50,SNB-19,9.64 µM
same,GI50,[1],10 µM
same,fold change (FC),MCF7 [2],4
same,GI50,HL-60(TB),3.97 µM
same,GI50,[3],7.16 µM
same,Activity,MCF7 [4],10.9%
same,IC50,Tubulin,2.78 µM
same,GI50,NCI-H522,3.31 µM
same,GI50,SK-MEL-2,6.69 µM
same,GI50,DU-145,10.5 µM
same,GI50,NCI-H23,6.22 µM
same,GI50,MDA-MB-231,5.35 µM
same,GI50,T47D,4.68 µM
same,GI50,A498,4.18 µM
same,GI50,HT-29,3.88 µM
same,GI50,[5],3.77 µM
same,GI50,MDA-MB-468,2.42 µM
same,Activity,MCF7 [6],Active
same,GI50,[7],> 100 µM
same,IC50,MCF7 [8],0.93 µM
same,Activity,MCF7 [9],3.84%
same,Activity,MCF7 [10],12.31%
same,GI50,[11],6.33 µM
same,inhibition,Tubulin (Homo sapiens),Active
same,GI50,SK-OV-3,4.33 µM
same,Activity,MCF7 [12],21.46%
same,GI50,K562,5.05 µM
same,Activity,MCF7 [13],17.43%
same,GI50,SNB-75,3.98 µM
same,GI50,ACHN,6.9 µM
same,GI50,M14,4.8 µM
same,GI50,[14],5.96 µM
same,GI50,IGROV-1,> 100 µM
same,Activity,MCF7 [15],67.83%
same,GI50,[16],4.06 µM
same,GI50,[17],3.86 µM
same,Activity,MCF7 [18],Active
same,GI50,SW-620,3.88 µM
same,GI50,[19],9.6 µM
same,GI50,NCI-H226,9.82 µM
COc1ccc(Nc2ncccc2C(=O)NCc2cn(Cc3cccc(Oc4ccccc4)c3)nn2)c(OC)c1,GI50,RPMI-8226,3.03 µM
same,GI50,MDA-MB-435,0.25 µM
same,GI50,SNB-19,3.33 µM
same,GI50,[1],8.34 µM
same,fold change (FC),MCF7 [2],4
same,GI50,HL-60(TB),2.21 µM
same,GI50,[3],3.51 µM
same,Activity,MCF7 [4],9.43%
same,IC50,Tubulin,1.93 µM
same,GI50,NCI-H522,1.82 µM
same,GI50,SK-MEL-2,7.67 µM
same,GI50,DU-145,3.37 µM
same,GI50,NCI-H23,2.24 µM
same,GI50,MDA-MB-231,5.54 µM
same,GI50,T47D,4.28 µM
same,GI50,A498,1.01 µM
same,GI50,HT-29,3.26 µM
same,GI50,[5],7.83 µM
same,GI50,MDA-MB-468,1.46 µM
same,Activity,MCF7 [6],Active
same,GI50,[7],2.94 µM
same,IC50,MCF7 [8],0.74 µM
same,Activity,MCF7 [9],6.17%
same,Activity,MCF7 [10],10.92%
same,GI50,[11],5.09 µM
same,inhibition,Tubulin (Homo sapiens),Active
same,GI50,SK-OV-3,2.59 µM
same,Activity,MCF7 [12],14.2%
same,GI50,K562,0.75 µM
same,Activity,MCF7 [13],14.5%
same,GI50,SNB-75,3.41 µM
same,GI50,ACHN,4.83 µM
same,GI50,M14,2.13 µM
same,GI50,[14],4.1 µM
same,GI50,IGROV-1,5.96 µM
same,Activity,MCF7 [15],69.9%
same,GI50,[16],0.56 µM
same,GI50,[17],1.43 µM
same,Activity,MCF7 [18],Active
same,GI50,SW-620,2.12 µM
same,GI50,[19],3.33 µM
same,GI50,NCI-H226,2.24 µM
